The values below come from ChEMBL document CHEMBL1146513, “Discorhabdins I and L, cytotoxic alkaloids from the sponge Latrunculia brevis” (J Nat Prod, 2004).

In data set [1] the test system is LoVo. As to the kind of experiment: Cytotoxicity against human doxorubicin-resistant LoVo cells by SRB assay. The data set is classed as functional, cell-based. The gist of the method: (§1)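 Sulforhodamine B colorimetric staining quantifies cell growth and viability. Compounds were run in vitro against a 14-line tumour panel covering prostate, ovary, breast, melanoma, endothelial, NSCLC, leukaemia, pancreas and colon lines, with values reported as GI50.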

For data set [2], the system named is LoVo. As to the kind of experiment: Cytotoxicity against human LoVo cells by SRB assay. In kind it is functional, cell-based. The essentials: as §1
(The SRB assay estimates cell density from bound dye.)

Data set [3] relates to DU-145. As to the kind of experiment: Cytotoxicity against human DU145 cells by SRB assay. The data set is classed as functional, cell-based. The gist of the method:
as §1

Data set [4] relates to LNCaP. Nature of the data set: Cytotoxicity against human LNCAP cells by SRB assay. In kind it is functional, cell-based. The gist of the method: as §1
For data set [5], the system named is SK-OV-3. As to the kind of experiment: Cytotoxicity against human SKOV3 cells by SRB assay. In kind it is functional, cell-based. The gist of the method:
as §1

Data set [6] deals with IGROV. Nature of the data set: Cytotoxicity against human IGROV cells by SRB assay. In kind it is functional, cell-based. The essentials:
as §1

Data set [7] relates to IGROV-ET. As to the kind of experiment: Cytotoxicity against human IGROV-ET cells by SRB assay. In kind it is functional, cell-based. The essentials: as §1
Data set [8] relates to SK-BR-3. As to the kind of experiment: Cytotoxicity against human SKBR3 cells by SRB assay. In kind it is functional, cell-based. The essentials:
as §1

The subject of data set [9] is SK-MEL-28. Nature of the data set: Cytotoxicity against human SK-MEL-28 cells by SRB assay. The data set is classed as functional, cell-based. The gist of the method:
as §1

Data set [10] in a line: Cytotoxicity against human HMEC1 cells by SRB assay. The data set is classed as cell-based. The conditions noted are these: hmec-1. The gist of the method: as §1
The test system of data set [11] is A549. As to the kind of experiment: Cytotoxicity against human A549 cells by SRB assay. The data set is classed as functional, cell-based. The gist of the method:
as §1

Data set [12] relates to K562. Nature of the data set: Cytotoxicity against human K562 cells by SRB assay. In kind it is functional, cell-based. The essentials:
as §1

For data set [13], the system named is PANC-1. As to the kind of experiment: Cytotoxicity against human PANC1 cells by SRB assay. The data set is classed as functional, cell-based. The essentials: as §1
Data set [14] relates to HT-29. Nature of the data set: Cytotoxicity against human HT-29 cells by SRB assay. The data set is classed as functional. The essentials: as §1

Activity calls are given as the source filed them. No cut-off for these calls is given here.

As usually defined, the GI50 is the concentration that inhibits growth by half. A high value points to less potent growth inhibition. For the compound `O=C1C=C[C@@]23C[C@@H](NC4=C2C2=NCCc5c[nH]c(c52)C4=O)SC3=C1` [1-DEBROMODISCORHABDIN B], the outcome in data set [1], in [2], in data set [3], in data set [4], in [5] and in data set [6] was Active. For the same compound, the result in data set [7], in data set [8], in data set [9], in data set [11], in data set [12] and in [13] was Active. In [10], the result was Active. Moreover, growth in data set [14] was halved (GI50) at 350 nM.

With `O=C([O-])C(F)(F)F.O=C1C2=C3C4=[N+](CCc5c[nH]c1c54)[C@@H]1C(=O)C=C4S[C@@H](C[C@@]43[C@H]1O)N2` [DISCORHABDIN L], the result in data set [1], in data set [2], in data set [3], in data set [4], in [5] and in [6] was Active. Besides, the outcome in [7], in data set [8], in data set [9], in [11], in data set [12] and in [13] was Active. Further, the result in data set [10] was Active. The same compound registered a GI50 in data set [14] of 120 nM.
